Key:
[1] = target: T1, Fatty-acid amide hydrolase 1 (Rattus norvegicus, UniProt P97612); test: Inhibition of FAAH in rat brain homogenates using [3H]anandamide as substrate preincubated for 60 mins by liquid scintillation spectroscopy
T1 sequence (P97612 whole entry): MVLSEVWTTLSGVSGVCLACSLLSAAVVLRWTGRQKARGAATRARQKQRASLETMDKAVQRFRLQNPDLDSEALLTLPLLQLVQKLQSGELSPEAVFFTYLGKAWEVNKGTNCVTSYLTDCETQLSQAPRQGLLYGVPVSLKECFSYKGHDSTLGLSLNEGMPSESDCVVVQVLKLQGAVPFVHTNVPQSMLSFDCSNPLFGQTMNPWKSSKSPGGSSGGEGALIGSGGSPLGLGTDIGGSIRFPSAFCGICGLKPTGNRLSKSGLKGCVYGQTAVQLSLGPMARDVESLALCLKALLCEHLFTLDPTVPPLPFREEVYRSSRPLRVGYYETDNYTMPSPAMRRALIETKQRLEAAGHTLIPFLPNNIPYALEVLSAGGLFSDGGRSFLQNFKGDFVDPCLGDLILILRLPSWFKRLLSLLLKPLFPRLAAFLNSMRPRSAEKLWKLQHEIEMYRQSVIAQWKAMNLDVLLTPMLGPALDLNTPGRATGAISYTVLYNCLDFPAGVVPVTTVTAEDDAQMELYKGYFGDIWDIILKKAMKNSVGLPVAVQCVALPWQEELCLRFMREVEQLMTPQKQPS

[2] = tested on: Cortex; test: Biodistribution in rat brain cortex at < 1 nmol/kg, iv after 40 mins by gamma counting; assay type: ADME, organism-based; conditions: in vivo
Summary of the method: (§1)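 [18F]radiotracer, 3–4 MBq (0.2–1 nmol/kg), given by tail vein in 0.3 mL 10% ethanol/citrate buffer pH 6 to restrained conscious rats. Decapitation at set times. Regions excised, blotted, weighed. Gamma counting decay-corrected to injection against injected-dose standards. Reported as SUV (%ID/g […] body weight kg), mean ± SD, n=4/group. Blocked groups vs vehicle by Student's t test.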

[3] = Drug uptake in Sprague-Dawley rat amygdaloid nuclei at 0.7 to 0.8 nmol/kg, iv after 40 mins by autoradiography analysis; assay type: ADME, organism-based; conditions: in vivo
Summary of the method: (§2)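 Male Sprague-Dawley rats (310–330 g) got 45–55 MBq radiotracer (0.7–0.8 nmol/kg) by tail vein. Pretreated 40 min earlier with vehicle (5% Tween80/saline) or PF-04457845 0.5 mg/kg ip. Killed 40 min post-injection. Brains frozen, cut into 20-μm coronal sections at −20°C, dried, exposed to film for 6 days.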

[4] = Irreversible biodistribution in iv dosed rat brain parenchyma after 2 to 40 mins by gamma counting in presence of FAAH inhibitor URB597; assay type: ADME, organism-based; conditions: in vivo
Summary of the method: (§3)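 After tail-vein radiotracer, rats (n=4–6/group) killed at 2, 10 or 40 min. Whole brain rinsed in saline and homogenised in cold 80% acetonitrile/0.01% aq HCl. Centrifuged and extracted three times in total. Pooled supernatant (unbound) and pellet (bound) counted separately. […] Mean ± SD.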

[5] = Drug uptake in Sprague-Dawley rat cerebellar cortex at 0.7 to 0.8 nmol/kg, iv after 40 mins by autoradiography analysis in presence of FAAH inhibitor PF-04457845; assay type: ADME, organism-based; conditions: in vivo; summary of the method: as §2
[6] = Irreversible biodistribution in iv dosed rat brain parenchyma after 2 mins by gamma counting; assay type: ADME, organism-based; conditions: in vivo; summary of the method: as §3
[7] = tested on: Brain; test: Biodistribution in rat brain at < 1 nmol/kg, iv after 2 to 40 mins by gamma counting in presence of FAAH inhibitor PF-04457845; assay type: ADME, organism-based; conditions: in vivo; summary of the method: as §1
[8] = Irreversible biodistribution in iv dosed rat brain parenchyma after 10 mins by gamma counting; assay type: ADME, organism-based; conditions: in vivo; summary of the method: as §3
[9] = tested on: Cortex; test: Drug uptake in Sprague-Dawley rat cortex at 0.7 to 0.8 nmol/kg, iv after 40 mins by autoradiography analysis in presence of FAAH inhibitor PF-04457845; assay type: ADME, organism-based; conditions: in vivo; summary of the method: as §2
[10] = Drug uptake in Sprague-Dawley rat thalamic nuclei at 0.7 to 0.8 nmol/kg, iv after 40 mins by autoradiography analysis; assay type: ADME, organism-based; conditions: in vivo; summary of the method: as §2
[11] = Irreversible biodistribution in iv dosed rat brain parenchyma after 40 mins by gamma counting; assay type: ADME, organism-based; conditions: in vivo; summary of the method: as §3
[12] = Drug uptake in Sprague-Dawley rat thalamic nuclei at 0.7 to 0.8 nmol/kg, iv after 40 mins by autoradiography analysis in presence of FAAH inhibitor PF-04457845; assay type: ADME, organism-based; conditions: in vivo; summary of the method: as §2
[13] = Drug uptake in Sprague-Dawley rat amygdaloid nuclei at 0.7 to 0.8 nmol/kg, iv after 40 mins by autoradiography analysis in presence of FAAH inhibitor PF-04457845; assay type: ADME, organism-based; conditions: in vivo; summary of the method: as §2
[14] = tested on: Hypothalamus; test: Biodistribution in rat brain hypothalamus at < 1 nmol/kg, iv after 40 mins by gamma counting; assay type: ADME, organism-based; conditions: in vivo; summary of the method: as §1
[15] = tested on: Plasma; test: Drug metabolism in rat plasma after 30 mins; assay type: ADME, cell-free; conditions: 0.5 h
Summary of the method: (§4)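 Radiotracer incubated in vitro in rat or human plasma for 30 min at ambient temperature. Decomposition assessed by radio-HPLC.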

[16] = tested on: Plasma; test: Drug metabolism in rat plasma after 10 mins; assay type: ADME, cell-free
Summary of the method: (§5)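 Rats given radiotracer iv, killed at 10 min. Trunk blood taken into heparin, plasma separated and acidified with 10% v/v acetic acid. Plasma and brain homogenate extracts analysed directly by reverse-phase radio-HPLC for parent vs metabolites.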

[17] = tested on: Cortex; test: Drug uptake in Sprague-Dawley rat cortex at 0.7 to 0.8 nmol/kg, iv after 40 mins by autoradiography analysis; assay type: ADME, organism-based; conditions: in vivo; summary of the method: as §2
[18] = tested on: Cortex; test: Drug uptake in Sprague-Dawley rat cerebellar cortex at 0.7 to 0.8 nmol/kg, iv after 40 mins by autoradiography analysis; assay type: ADME, organism-based; conditions: in vivo; summary of the method: as §2
[19] = tested on: Brain; test: Biodistribution in rat brain at < 1 nmol/kg, iv after 2 to 40 mins by gamma counting in presence of FAAH inhibitor URB597; assay type: ADME, organism-based; conditions: in vivo; summary of the method: as §1
[20] = Drug metabolism in rat brain after 10 mins; assay type: ADME, tissue-based; conditions: read-out: Drug metabolism; summary of the method: as §5
[21] = tested on: Hippocampus; test: Drug uptake in Sprague-Dawley rat hippocampus at 0.7 to 0.8 nmol/kg, iv after 40 mins by autoradiography analysis in presence of FAAH inhibitor PF-04457845; assay type: ADME, organism-based; conditions: in vivo; summary of the method: as §2
[22] = tested on: Hypothalamus; test: Biodistribution in rat brain hypothalamus at < 1 nmol/kg, iv after 2 mins by gamma counting; assay type: ADME, organism-based; conditions: in vivo; summary of the method: as §1
[23] = tested on: Cortex; test: Biodistribution in rat brain cortex at < 1 nmol/kg, iv after 2 mins by gamma counting; assay type: ADME, organism-based; conditions: in vivo; summary of the method: as §1
[24] = tested on: Hippocampus; test: Drug uptake in Sprague-Dawley rat hippocampus at 0.7 to 0.8 nmol/kg, iv after 40 mins by autoradiography analysis; assay type: ADME, organism-based; conditions: in vivo; summary of the method: as §2
[25] = Drug metabolism in human plasma after 30 mins; assay type: ADME, cell-free; conditions: read-out: Drug metabolism; summary of the method: as §4

Molecule `O=C(NCCCCCF)Oc1cccc(C2=NCCO2)c1` has an IC50 [1] of 0.82 nM.
For `O=C(NCCCCC[18F])Oc1cccc(C2=NCCO2)c1`, the SUV [2] was 4.55, the Drug uptake [3] was “Active” and the Drug uptake [4] was 24%. The Drug uptake [5] was “Not Active”, the Drug uptake [6] was 91% and the Drug uptake [7] was “Not Active”. The Drug uptake [8] was 94%, the Drug uptake [9] was “Not Active” and the Drug uptake [10] was “Active”. The Drug uptake [11] was 90%, the Drug uptake [12] was “Not Active” and the Drug uptake [13] was “Not Active”. The SUV [14] was 1.59, the Drug metabolism [15] was over 50% and the Drug metabolism [16] was over 95%. The Drug uptake [17] was “Active”, the Drug uptake [18] was “Active” and the Drug uptake [19] was “Not Active”. For the same molecule, the metabolised at 10 min [20] was 50%, the Drug uptake [21] was “Not Active” and the SUV [22] was 1.74. The SUV [23] was 3.9, the Drug uptake [24] was “Active” and the metabolised at 0.5 h [25] was under 5%.
